Reference: ChEMBL document CHEMBL1121485, “Antiestrogens. Synthesis and evaluation of mammary tumor inhibiting activity of 1,1,2,2-tetraalkyl-1,2 -diphenylethanes” (1980)
One block for each compound: values may come before it.

Columns and labels:
[1] = target: T1, Estrogen receptor (Bos taurus) (UniProt Q9XSB5+P49884); assay: Association constant for Estrogen receptor; assay type: protein assay
[2] = target: T1, Estrogen receptor (Bos taurus); assay: Relative binding affinity for Estrogen receptor compared to 17-beta-estradiol; assay type: protein assay
[3] = target: T1, Estrogen receptor (Bos taurus); assay: Ratio of association constants for estradiol and compound in estrogen receptor binding assay; assay type: protein assay
[4] = target: T2, Estrogen receptor (Mus musculus) (UniProt O08537+P19785); assay: Uterotrophic effect in mice as uterus dry weight(mg) compared to body weight(g) at 0 ug/day dose; assay type: functional, tissue-based
Procedure, shortened: (§1)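 Mice aged 20 days at start, dosed sc once daily for 3 days (0.1 mL injections, arachis oil vehicle); vehicle-only control group. Killed 24 h after last dose; body weight recorded; uteri fixed in Bouin's solution 12 h, trimmed of connective tissue, washed with saturated alcoholic LiCl, dried 100 °C for 24 h, then weighed.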

[5] = target: T2, Estrogen receptor (Mus musculus); assay: Uterotrophic effect in mice as uterus dry weight(mg) compared to body weight(g) at 100 ug/day dose; assay type: functional, tissue-based; procedure, shortened: as §1
[6] = target: T2, Estrogen receptor (Mus musculus); assay: Uterotrophic effect in mice as uterus dry weight(mg) compared to body weight(g) at 20 ug/day dose; assay type: functional, tissue-based; procedure, shortened: as §1
[7] = target: T2, Estrogen receptor (Mus musculus); assay: Uterotrophic effect in mice as uterus dry weight(mg) compared to body weight(g) at 4 ug/day dose; assay type: functional, tissue-based; procedure, shortened: as §1
[8] = target: T2, Estrogen receptor (Mus musculus); assay: Anti-uterotrophic effect in mice as uterus dry weight(mg) compared to body weight(g) at 0 ug/day dose; assay type: functional, tissue-based; procedure, shortened: as §1
[9] = target: T2, Estrogen receptor (Mus musculus); assay: Anti-uterotrophic effect in mice as uterus dry weight(mg) compared to body weight(g) at 10 ug/day dose; assay type: functional, tissue-based; procedure, shortened: as §1
[10] = target: T2, Estrogen receptor (Mus musculus); assay: Anti-uterotrophic effect in mice as uterus dry weight(mg) compared to body weight(g) at 2 ug/day dose; assay type: functional, tissue-based; procedure, shortened: as §1
[11] = target: T2, Estrogen receptor (Mus musculus); assay: Uterotrophic effect in mice as uterus dry weight(mg) compared to body weight(g) at 500 ug/day dose; assay type: functional, tissue-based; procedure, shortened: as §1
[12] = target: T2, Estrogen receptor (Mus musculus); assay: Anti-uterotrophic effect in mice as uterus dry weight(mg) compared to body weight(g) at 25 ug/day dose; assay type: functional, tissue-based; procedure, shortened: as §1
[13] = target: T2, Estrogen receptor (Mus musculus); assay: Anti-uterotrophic effect in mice as uterus dry weight(mg) compared to body weight(g) at 250 ug/day dose; assay type: functional, tissue-based; procedure, shortened: as §1
Mus musculus [14] = species: Mus musculus; assay: Inhibition of estrone-stimulated uterine growth in mice at 2 ug
Mus musculus [15] = species: Mus musculus; assay: Inhibition of estrone-stimulated uterine growth in mice at 10 ug
[16] = target: T2, Estrogen receptor (Mus musculus); assay: Uterotrophic effect in mice as uterus dry weight(mg) compared to body weight(g) at 10 ug/day dose; assay type: functional, tissue-based; procedure, shortened: as §1
[17] = target: T2, Estrogen receptor (Mus musculus); assay: Uterotrophic effect in mice as uterus dry weight(mg) compared to body weight(g) at 2.5 ug/day dose; assay type: functional, tissue-based; procedure, shortened: as §1
[18] = target: T2, Estrogen receptor (Mus musculus); assay: Uterotrophic effect in mice as uterus dry weight(mg) compared to body weight(g) at 250 ug/day dose; assay type: functional, tissue-based; procedure, shortened: as §1
[19] = target: T2, Estrogen receptor (Mus musculus); assay: Uterotrophic effect in mice as uterus dry weight(mg) compared to body weight(g) at 50 ug/day dose; assay type: functional, tissue-based; procedure, shortened: as §1
[20] = target: T2, Estrogen receptor (Mus musculus); assay: Anti-uterotrophic effect in mice as uterus dry weight(mg) compared to body weight(g) at 100 ug/day dose; assay type: functional, tissue-based; procedure, shortened: as §1
[21] = target: T2, Estrogen receptor (Mus musculus); assay: Anti-uterotrophic effect in mice as uterus dry weight(mg) compared to body weight(g) at 2.5 ug/day dose; assay type: functional, tissue-based; procedure, shortened: as §1
Mus musculus [22] = species: Mus musculus; assay: Inhibition of estrone-stimulated uterine growth in mice at 25 ug
Mus musculus [23] = species: Mus musculus; assay: Inhibition of estrone-stimulated uterine growth in mice at 100 ug
Mus musculus [24] = species: Mus musculus; assay: Inhibition of estrone-stimulated uterine growth in mice at 2.5 ug
[25] = target: T2, Estrogen receptor (Mus musculus); assay: Anti-uterotrophic effect in mice as uterus dry weight(mg) compared to body weight(g) at 500 ug/day dose; assay type: functional, tissue-based; procedure, shortened: as §1
[26] = target: T2, Estrogen receptor (Mus musculus); assay: Anti-uterotrophic effect in mice as uterus dry weight(mg) compared to body weight(g) at 5 ug/day dose; assay type: functional, tissue-based; procedure, shortened: as §1
Mus musculus [27] = species: Mus musculus; assay: Inhibition of estrone-stimulated uterine growth in mice at 5 ug
Mus musculus [28] = species: Mus musculus; assay: Inhibition of estrone-stimulated uterine growth in mice at 500 ug
[29] = target: T2, Estrogen receptor (Mus musculus); assay: Uterotrophic effect in mice as uterus dry weight(mg) compared to body weight(g) at 1000 ug/day dose; assay type: functional, tissue-based; procedure, shortened: as §1
[30] = target: T2, Estrogen receptor (Mus musculus); assay: Uterotrophic effect in mice as uterus dry weight(mg) compared to body weight(g) at 24 ug/day dose; assay type: functional, tissue-based; procedure, shortened: as §1
[31] = target: T2, Estrogen receptor (Mus musculus); assay: Anti-uterotrophic effect in mice as uterus dry weight(mg) compared to body weight(g) at 1000 ug/day dose; assay type: functional, tissue-based; procedure, shortened: as §1
[32] = target: T2, Estrogen receptor (Mus musculus); assay: Uterotrophic effect in mice as uterus dry weight(mg) compared to body weight(g) at 80 ug/day dose; assay type: functional, tissue-based; procedure, shortened: as §1
[33] = target: T2, Estrogen receptor (Mus musculus); assay: Uterotrophic effect in mice as uterus dry weight(mg) compared to body weight(g) at 8 ug/day dose; assay type: functional, tissue-based; procedure, shortened: as §1
Mus musculus [34] = species: Mus musculus; assay: Inhibition of estrone-stimulated uterine growth in mice at 5 ug; remark: listed apart in the source
Mus musculus [35] = species: Mus musculus; assay: Inhibition of estrone-stimulated uterine growth in mice at 250 ug
Mus musculus [36] = species: Mus musculus; assay: Inhibition of estrone-stimulated uterine growth in mice at 1000 ug
[37] = target: T2, Estrogen receptor (Mus musculus); assay: Uterotrophic effect in mice as uterus dry weight(mg) compared to body weight(g) at 240 ug/day dose; assay type: functional, tissue-based; procedure, shortened: as §1
[38] = target: T2, Estrogen receptor (Mus musculus); assay: Uterotrophic effect in mice as uterus dry weight(mg) compared to body weight(g) at 2 ug/day dose; assay type: functional, tissue-based; procedure, shortened: as §1
[39] = target: T2, Estrogen receptor (Mus musculus); assay: Uterotrophic effect in mice as uterus dry weight(mg) compared to body weight(g) at 25 ug/day dose; assay type: functional, tissue-based; procedure, shortened: as §1
[40] = target: T2, Estrogen receptor (Mus musculus); assay: Uterotrophic effect in mice as uterus dry weight(mg) compared to body weight(g) at 5 ug/day dose; assay type: functional, tissue-based; procedure, shortened: as §1

T2 sequence (O08537 whole entry, looked up): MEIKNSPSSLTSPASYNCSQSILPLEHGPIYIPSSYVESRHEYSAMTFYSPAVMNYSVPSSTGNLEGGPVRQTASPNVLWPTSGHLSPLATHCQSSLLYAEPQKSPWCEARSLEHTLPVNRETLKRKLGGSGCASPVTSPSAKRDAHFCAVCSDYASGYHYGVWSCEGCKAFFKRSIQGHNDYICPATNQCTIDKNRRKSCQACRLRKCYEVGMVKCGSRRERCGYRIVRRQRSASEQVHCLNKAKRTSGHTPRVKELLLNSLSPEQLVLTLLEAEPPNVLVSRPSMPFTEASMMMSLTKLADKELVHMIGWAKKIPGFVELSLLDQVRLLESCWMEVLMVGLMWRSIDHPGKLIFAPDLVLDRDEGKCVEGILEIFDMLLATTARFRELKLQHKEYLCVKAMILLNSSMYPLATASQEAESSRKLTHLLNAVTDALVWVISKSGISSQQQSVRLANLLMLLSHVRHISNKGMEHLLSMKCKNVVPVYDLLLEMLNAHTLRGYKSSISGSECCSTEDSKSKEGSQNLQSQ
T2 sequence (P19785 whole entry, looked up): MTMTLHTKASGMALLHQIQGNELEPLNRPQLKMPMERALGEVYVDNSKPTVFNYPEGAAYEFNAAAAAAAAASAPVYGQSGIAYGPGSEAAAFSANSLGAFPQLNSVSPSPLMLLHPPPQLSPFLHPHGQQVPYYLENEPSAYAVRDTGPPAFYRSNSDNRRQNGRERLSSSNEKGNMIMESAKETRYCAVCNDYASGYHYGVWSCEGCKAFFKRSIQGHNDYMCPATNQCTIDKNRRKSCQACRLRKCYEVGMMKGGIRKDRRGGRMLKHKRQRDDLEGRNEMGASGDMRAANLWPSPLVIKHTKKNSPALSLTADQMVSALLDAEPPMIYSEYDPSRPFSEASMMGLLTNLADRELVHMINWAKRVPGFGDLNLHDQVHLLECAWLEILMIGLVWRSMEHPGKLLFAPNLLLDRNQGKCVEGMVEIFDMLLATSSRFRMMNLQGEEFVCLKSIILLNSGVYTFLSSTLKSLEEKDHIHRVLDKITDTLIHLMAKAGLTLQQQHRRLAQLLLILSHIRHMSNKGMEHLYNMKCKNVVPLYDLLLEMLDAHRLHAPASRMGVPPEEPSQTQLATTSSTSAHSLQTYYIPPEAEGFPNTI

Compound: CCC(CC)(c1cccc(O)c1)C(CC)(CC)c1cccc(O)c1
Ka [1]: 2.8e+07 M⁻¹
RA [2]: 0.0042
Effect [4]: 15.4
Effect [5]: 52.7
Effect [6]: 35.8
Effect [7]: 23.1
Effect [8]: 15.6
Effect [9]: 32.8
Effect [10]: 27.4
Effect [11]: 52.4
Effect [12]: 38
Effect [13]: 42.9
RAC [3]: 0.0039
Inhibition (Mus musculus [14]): 47%
Inhibition (Mus musculus [15]): 23%

Compound: CC(=O)Oc1cc(OC(C)=O)cc(C(C)(C)C(C)(C)c2cc(OC(C)=O)cc(OC(C)=O)c2)c1
Ka [1]: 480000 M⁻¹
RA [2]: 7.1e-05
Effect [4]: 11.4
Effect [16]: 12.1
Effect [17]: 11.1
Effect [18]: 11.3
Effect [19]: 14.1
Effect [8]: 12.6
Effect [9]: 37.5
Effect [20]: 41.3
Effect [21]: 39.1
Effect [12]: 39
RAC [3]: 6.6e-05
Inhibition (Mus musculus [22]): 9.1%
Inhibition (Mus musculus [15]): 14.4%
Inhibition (Mus musculus [23]): 1.6%
Inhibition (Mus musculus [24]): 8.9%

Compound: CC(C)(c1ccc(O)cc1)C(C)(C)c1ccc(O)cc1
Ka [1]: 7.3e+07 M⁻¹
RA [2]: 0.011
Effect [4]: 9.2
Effect [29]: 14.3
Effect [30]: 15.7
Effect [18]: 13.3
Effect [8]: 11.2
Effect [20]: 19.4
Effect [31]: 24.4
Effect [32]: 15.8
Effect [33]: 10.6
Effect [12]: 28
Effect [13]: 19.3
Effect [26]: 37.3
RAC [3]: 0.01
Inhibition (Mus musculus [34]): 15.4%
Inhibition (Mus musculus [22]): 45.4%
Inhibition (Mus musculus [23]): 73.5%
Inhibition (Mus musculus [35]): 73.5%
Inhibition (Mus musculus [36]): 57.3%

Compound: CCC(CC)(c1ccc(O)cc1)C(CC)(CC)c1ccc(O)cc1
Ka [1]: 4.8e+07 M⁻¹
RA [2]: 0.005
Effect [4]: 9.2
Effect [30]: 23.6
Effect [37]: 43.7
Effect [8]: 14
Effect [9]: 34.6
Effect [10]: 31.3
Effect [32]: 31.9
Effect [33]: 15.3
Effect [12]: 36.4
Effect [13]: 43.2
RAC [3]: 0.0046
Inhibition (Mus musculus [14]): 24.6%
Inhibition (Mus musculus [22]): 2.2%
Inhibition (Mus musculus [15]): 10.3%

Compound: CCC(C)(c1ccc(O)cc1)C(C)(CC)c1ccc(O)cc1 (stereo not drawn)
Ka [1]: 1.8e+07 M⁻¹
RA [2]: 0.0027
Effect [4]: 15.4
Effect [16]: 34.7
Effect [25]: 42.2
Effect [38]: 24.6
Effect [18]: 50.1
Effect [19]: 39.1
Effect [8]: 14
Effect [9]: 34.6
Effect [20]: 38.2
Effect [12]: 34
RAC [3]: 0.0025
Inhibition (Mus musculus [22]): 13.1%
Inhibition (Mus musculus [15]): 10.4%

Compound: CC(C)(c1cc(O)cc(O)c1)C(C)(C)c1cc(O)cc(O)c1
Ka [1]: 290000 M⁻¹
RA [2]: 4.3e-05
Effect [4]: 9.6
Effect [25]: 38.9
Effect [5]: 8.5
Effect [39]: 9.4
Effect [40]: 9
Effect [8]: 11.3
Effect [9]: 30.6
Effect [20]: 40.4
Effect [11]: 14.3
RAC [3]: 4e-05
Inhibition (Mus musculus [15]): 11.7%

Compound: CC(=O)Oc1ccc(C(C)(C)C(C)(C)c2ccc(OC(C)=O)c(OC(C)=O)c2)cc1OC(C)=O
Ka [1]: 1.5e+06 M⁻¹
RA [2]: 0.00023
Effect [4]: 11.4
Effect [16]: 13.8
Effect [17]: 13.8
Effect [18]: 14.2
Effect [19]: 13.6
Effect [8]: 12.6
Effect [9]: 37.8
Effect [20]: 41.6
Effect [21]: 36.4
Effect [12]: 37.8
RAC [3]: 0.00021
Inhibition (Mus musculus [22]): 13.5%
Inhibition (Mus musculus [15]): 13.3%
Inhibition (Mus musculus [23]): 0.3%
Inhibition (Mus musculus [24]): 18.3%

Now from value to compound, other results behind:

Ka [1]: 3.5e+08 M⁻¹
RA [2]: 0.052
RAC [3]: 0.048
Compound: CCC(c1cccc(O)c1)C(CC)c1cccc(O)c1 (stereo not drawn)

Ka [1]: 2.1e+07 M⁻¹
RA [2]: 0.0031
RAC [3]: 0.0029
Compound: CC(C)(c1ccc(F)c(O)c1)C(C)(C)c1ccc(F)c(O)c1
Effect [4]: 15.4
Effect [25]: 25.2
Effect [5]: 16.7
Effect [6]: 16.7
Effect [7]: 17.8
Effect [8]: 15.7
Effect [20]: 27.3
Effect [11]: 21.4
Effect [12]: 35.2
Effect [26]: 36.1
Inhibition (Mus musculus [27]): 17.2%
Inhibition (Mus musculus [22]): 20.9%
Inhibition (Mus musculus [23]): 53.1%
Inhibition (Mus musculus [28]): 61.5%

Ka [1]: 6.7e+07 M⁻¹
RA [2]: 0.01
RAC [3]: 0.0093
Compound: CC(C)(c1cccc(O)c1)C(C)(C)c1cccc(O)c1
Effect [4]: 9.2
Effect [29]: 13.4
Effect [30]: 15.7
Effect [18]: 14.6
Effect [8]: 11.2
Effect [20]: 20.4
Effect [31]: 23.4
Effect [32]: 15.4
Effect [33]: 9.8
Effect [12]: 28.7
Effect [13]: 19.4
Effect [26]: 33.9
Inhibition (Mus musculus [27]): 26.5%
Inhibition (Mus musculus [22]): 43.2%
Inhibition (Mus musculus [23]): 70.3%
Inhibition (Mus musculus [35]): 73.6%
Inhibition (Mus musculus [36]): 60.5%
